Calls of active or inactive are those of the source. The rule behind the calls is not given here.
Legend:
[1] = AUC (0 to t) in Sprague-Dawley rat at 100 mg/kg, ig measured after 0.083 to 36 hrs by LC-MS/MS analysis; assay type: ADME, organism-based; design: time upper 36 hr, time lower 0.083 hr, dose 100 mg/kg, route intragastric; details: in vivo, po
Procedure, shortened: (§1)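 SD rats (200 ± 20 g) randomized to three groups; single intragastric dose of 100 mg/kg or vehicle (0.5% CMC-Na). Tail-vein blood (0.5 mL) drawn at 0.083, 0.25, 0.5, 1, 2, 4, 8, 12, 24 and 36 h. Plasma separated by centrifugation at 2000 rpm for 10 min, frozen at -80 °C, then quantified by LC-MS/MS.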

[2] = target: T1, Retinoic acid receptor RXR-alpha (Homo sapiens) (UniProt P19793); experiment: Activation of RXRalpha in human SW620 cells assessed as reduction in c-Myc protein expression at 40 to 80 uM incubated for 15 hrs by Western blot analysis; assay type: cell-based; details: SW-620
T1 sequence (whole entry): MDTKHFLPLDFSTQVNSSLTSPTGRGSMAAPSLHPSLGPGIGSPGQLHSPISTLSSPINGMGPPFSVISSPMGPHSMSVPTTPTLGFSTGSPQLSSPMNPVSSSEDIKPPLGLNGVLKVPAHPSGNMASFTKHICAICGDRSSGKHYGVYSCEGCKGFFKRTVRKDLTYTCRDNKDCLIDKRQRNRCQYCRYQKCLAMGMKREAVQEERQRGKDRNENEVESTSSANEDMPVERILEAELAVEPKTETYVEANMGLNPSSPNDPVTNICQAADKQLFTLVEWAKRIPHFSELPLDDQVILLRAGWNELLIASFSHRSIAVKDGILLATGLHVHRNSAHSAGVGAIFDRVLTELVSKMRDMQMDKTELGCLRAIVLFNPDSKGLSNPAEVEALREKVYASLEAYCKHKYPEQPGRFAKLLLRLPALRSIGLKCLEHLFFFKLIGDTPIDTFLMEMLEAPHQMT

[3] = Toxicity in BALB/c mouse xenografted with human KM12C cells assessed as effect on biochemical parameter by measuring urea […] level at 100 mg/kg, ig dosed daily for 15 days by automatic chemistry analyzer based analysis (reference value: 8.21 +/- 0.26 mmol/L); assay type: organism-based; details: in vivo, po, 360 h
[4] = target: T1, Retinoic acid receptor RXR-alpha (Homo sapiens); experiment: Activation of RXRalpha in human KM12C cells assessed as induction of beta-catenin protein degradation at 25 to 50 uM incubated for 15 hrs by Western blot analysis; assay type: cell-based
[5] = Cmax in Sprague-Dawley rat at 100 mg/kg, ig measured after 0.083 to 36 hrs by LC-MS/MS analysis; assay type: ADME, organism-based; design: dose 100 mg/kg, route intragastric; details: in vivo, po; procedure, shortened: as §1
[6] = target: T1, Retinoic acid receptor RXR-alpha (Homo sapiens); experiment: Activation of RXRalpha LBD (unknown origin) expressed in human KM12C cells at 50 uM incubated for 15 hrs by luciferase reporter gene assay; assay type: cell-based
Procedure, shortened: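 KM12C co-transfected with pG5luc and pBIND-RXRα-LBD (Gal4-fusion one-hybrid); 20 h post-transfection treated 15 h with 50 μM compound; dual-luciferase read-out (firefly/Renilla) after passive lysis at 4 °C, 1 h; basal activity normalized to 1.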

[7] = target: T1, Retinoic acid receptor RXR-alpha (Homo sapiens); experiment: Activation of RXRalpha in human KM12C cells assessed as reduction in Cdc2 mRNA expression at 25 to 50 uM incubated for 15 hrs by real-time PCR analysis; assay type: cell-based
[8] = target: T1, Retinoic acid receptor RXR-alpha (Homo sapiens); experiment: Activation of RXRalpha in human SW620 cells assessed as reduction in Cdc2 protein expression at 40 to 80 uM incubated for 15 hrs by Western blot analysis; assay type: cell-based; details: SW-620
[9] = Toxicity in BALB/c mouse xenografted with human KM12C cells assessed as effect on biochemical parameter by measuring calcium level at 100 mg/kg, ig dosed daily for 15 days by automatic chemistry analyzer based analysis (reference value: 2.27 +/- 0.059 mmol/L); assay type: organism-based; details: in vivo, po, 360 h
[10] = target: T1, Retinoic acid receptor RXR-alpha (Homo sapiens); experiment: In-vivo activation of RXRalpha in BALB/c mouse xenografted with human KM12C cells assessed as effect on Ki67 protein expression at 100 mg/kg, ig dosed daily for 15 days by immunohistochemistry analysis; assay type: functional, organism-based
[11] = target: T1, Retinoic acid receptor RXR-alpha (Homo sapiens); experiment: Activation of RXRalpha in human SW620 cells assessed as reduction in c-Myc mRNA expression at 40 to 80 uM incubated for 15 hrs by real-time PCR analysis; assay type: cell-based; details: SW-620
[12] = target: T1, Retinoic acid receptor RXR-alpha (Homo sapiens); experiment: Activation of RXRalpha in human KM12C cells assessed as increase in p21 (WAF1/CIP1) protein expression at 25 to 50 uM incubated for 15 hrs by Western blot analysis; assay type: cell-based
[13] = target: T1, Retinoic acid receptor RXR-alpha (Homo sapiens); experiment: Activation of RXRalpha in human KM12C cells assessed as reduction in c-Myc protein expression at 25 to 50 uM incubated for 15 hrs by Western blot analysis; assay type: cell-based
[14] = Toxicity in BALB/c mouse xenografted with human KM12C cells assessed as effect on biochemical parameter by measuring TBIL level at 100 mg/kg, ig dosed daily for 15 days by automatic chemistry analyzer based analysis (reference value: 0.28 +/- 0.024 umol/L); assay type: organism-based; details: in vivo, po, 360 h
[15] = Toxicity in BALB/c mouse xenografted with human KM12C cells assessed as effect on biochemical parameter by measuring total cholesterol level at 100 mg/kg, ig dosed daily for 15 days by automatic chemistry analyzer based analysis (reference value: 2.32 +/- 0.11 mmol/L); assay type: organism-based; details: in vivo, po, 360 h
[16] = target: T1, Retinoic acid receptor RXR-alpha (Homo sapiens); experiment: Activation of RXRalpha in human HCT116 cells assessed as […] crease in p21 (WAF1/CIP1) mRNA expression at 30 to 60 uM incubated for 15 hrs by real-time PCR analysis; assay type: cell-based; details: HCT-116
[17] = target: T1, Retinoic acid receptor RXR-alpha (Homo sapiens); experiment: Activation of RXRalpha in human SW620 cells assessed as […] crease in p21 (WAF1/CIP1) mRNA expression at 40 to 80 uM incubated for 15 hrs by real-time PCR analysis; assay type: cell-based; details: SW-620
[18] = target: T1, Retinoic acid receptor RXR-alpha (Homo sapiens); experiment: In-vivo activation of RXRalpha in BALB/c mouse xenografted with human KM12C cells assessed as increase in p21 (WAF1/CIP) protein expression at 100 mg/kg, ig dosed daily for 15 days by immunohistochemistry analysis; assay type: functional, organism-based
[19] = target: T1, Retinoic acid receptor RXR-alpha (Homo sapiens); experiment: Activation of RXRalpha in human HCT116 cells assessed as inhibition of Wnt/beta-catenin-dependent transcriptional activity at 30 to 60 uM incubated for 15 hrs by TOP/FOP luciferase assay; assay type: cell-based; details: HCT-116
Procedure, shortened: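 TOP/FOP reporter: cells co-transfected by lipofection with pRL-TK plus TOPflash or FOPflash; compound added 20 h after transfection for 15 h; passive lysis at 4 °C, 1 h; firefly and Renilla luciferase measured by dual-luciferase assay.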

[20] = target: T1, Retinoic acid receptor RXR-alpha (Homo sapiens); experiment: In-vivo activation of RXRalpha in BALB/c mouse xenografted with human KM12C cells assessed as induction of beta-catenin protein degradation at 100 mg/kg, ig dosed daily for 15 days by immunohistochemistry analysis; assay type: functional, organism-based
Procedure, shortened: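 KM12C cells (1×10^6 per mouse in 100 μL HBSS) injected subcutaneously into both flanks of nude mice; after seven days, randomized to three groups, dosed intragastrically once daily for 15 days with vehicle (CMC-Na) or 100 mg/kg compound; mice euthanized and tumors removed for analysis.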

[21] = target: T1, Retinoic acid receptor RXR-alpha (Homo sapiens); experiment: Activation of RXRalpha in human HCT116 cells assessed as reduction in c-Myc protein expression at 30 to 60 uM incubated for 15 hrs by Western blot analysis; assay type: cell-based; details: HCT-116

Compound	AUC(0-t) [1] [µg·h/mL]	Activity [2]	Activity [3] [mmol/L]	Activity [4]	Activity [6]	Activity [7]	Activity [8]	Activity [9] [mmol/L]	Activity [10]	Activity [11]	Activity [12]	Activity [13]	Activity [14] [µmol/L]	Activity [15] [mmol/L]	Activity [16]	Activity [17]	Activity [18]	Activity [19]	Activity [20]	Activity [21]	also measured
COc1ccc2c(c1)CC[n+]1cc3c(OC)cccc3cc1-2.[Cl-]	2.1	Active	8.39	Active	Active	Active	Active	2.23	Active	Active	Active	Active	0.21	2.49	Active	Active	Active	Active	Active	Active	Cmax ([5]; Sprague-Dawley, read-out: Cmax): 0.486 µg/mL
COc1ccc2cc3[n+](cc2c1OC)CCc1cc2c(cc1-3)OCO2.[Cl-] [BERBERINE CHLORIDE]	0.099	Active	8.08	Active	Active	Active	Active	2.13	Active	Active	Active	Active	0.26	2.35	Active	Active	Active	Active	Active	Active	Cmax [5]: 0.002893 µg/mL

From ChEMBL document CHEMBL4613270, “Structure-Activity Relationship Study Enables the Discovery of a Novel Berberine Analogue as the RXRα Activator to Inhibit Colon Cancer” (J Med Chem, 2020)
